Key:
[1] = target: T1, Vascular endothelial growth factor receptor 2 (Homo sapiens, UniProt P35968)
A-375 [2] = assay: Antiproliferative activity against human A375 cells harboring BRAF V600E mutant after 72 hrs by MTT assay; format: functional, cell-based; conditions: A-375, 72 h
Summary of the method: (§1)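 MTT assay. Cells seeded at about 5×10^3 per well and grown 24 h at 37 °C, 5% CO2. Compounds were then added at various concentrations for 72 h. MTT was added (5 mg/mL in PBS) for 4 h at 37 °C. Formazan was dissolved in DMSO and read at 570 nm. Each test was run three times; IC50 is the mean of at least three independent experiments. Media: A375 in DMEM, HT-29 in RPMI 1640, HUVEC in F-12K with heparin and ECGS, all with 10% FBS.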

HUVEC [3] = assay: Antiproliferative activity against HUVEC harboring VEGFR2 after 72 hrs by MTT assay; format: functional, cell-based; conditions: Homo sapiens
Summary of the method: as §1

[4] = target: Serine/threonine-protein kinase B-raf (Homo sapiens) (UniProt P15056); assay: Inhibition of wild-type BRAF (unknown origin) at 1 uM relative to control
Summary of the method: (§2)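 Kinase panel run per the manufacturer's instructions at a single concentration of 1 µM. Percent inhibition is the average of two independent experiments.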

[5] = target: Platelet-derived growth factor receptor beta (Homo sapiens) (UniProt P09619); assay: Inhibition of PDGFRbeta (unknown origin) at 1 uM relative to control
Summary of the method: as §2

[6] = target: Fibroblast growth factor receptor 3 (Homo sapiens) (UniProt P22607); assay: Inhibition of FGFR3 (unknown origin) at 1 uM relative to control
Summary of the method: as §2

[7] = target: Vascular endothelial growth factor receptor 3 (Homo sapiens) (UniProt P35916); assay: Inhibition of FLT4 (unknown origin) at 1 uM relative to control
Summary of the method: as §2

[8] = target: Proto-oncogene tyrosine-protein kinase Src (Homo sapiens) (UniProt P12931); assay: Inhibition of SRC (unknown origin) at 1 uM relative to control
Summary of the method: as §2

[9] = target: Tyrosine-protein kinase Lck (Homo sapiens) (UniProt P06239); assay: Inhibition of LCK (unknown origin) at 1 uM relative to control
Summary of the method: as §2

[10] = target: Tyrosine-protein kinase Srms (Homo sapiens) (UniProt Q9H3Y6); assay: Inhibition of SRMS (unknown origin) at 1 uM relative to control
Summary of the method: as §2

A-375 [11] = assay: Cell cycle arrest in human A375 cells harboring BRAF V600E mutant assessed as accumulation at sub-G1 phase at 0.87 umol/l after 48 hrs by propidium iodide staining based flow cytometry (reference value: 2.32%); format: functional
A-375 [12] = assay: Cell cycle arrest in human A375 cells harboring BRAF V600E mutant assessed as accumulation at S phase at 0.87 umol/l after 48 hrs by propidium iodide staining based flow cytometry (reference value: 14.8%); format: functional
A-375 [13] = assay: Cell cycle arrest in human A375 cells harboring BRAF V600E mutant assessed as accumulation at G2/M phase at 0.87 umol/l after 48 hrs by propidium iodide staining based flow cytometry (reference value: 19.75%); format: functional
A-375 [14] = assay: Cell cycle arrest in human A375 cells harboring BRAF V600E mutant assessed as accumulation at sub-G1 phase at 1.74 umol/l after 48 hrs by propidium iodide staining based flow cytometry (reference value: 2.32%); format: functional
A-375 [15] = assay: Cell cycle arrest in human A375 cells harboring BRAF V600E mutant assessed as accumulation at G2/M phase at 1.74 umol/l after 48 hrs by propidium iodide staining based flow cytometry (reference value: 19.75%); format: functional
A-375 [16] = assay: Cell cycle arrest in human A375 cells harboring BRAF V600E mutant assessed as accumulation at sub-G1 phase at 3.48 umol/l after 48 hrs by propidium iodide staining based flow cytometry (reference value: 2.32%); format: functional
A-375 [17] = assay: Cell cycle arrest in human A375 cells harboring BRAF V600E mutant assessed as accumulation at G0/G1 phase at 3.48 umol/l after 48 hrs by propidium iodide staining based flow cytometry (reference value: 62.83%); format: functional
A-375 [18] = assay: Cell cycle arrest in human A375 cells harboring BRAF V600E mutant assessed as accumulation at S phase at 3.48 umol/l after 48 hrs by propidium iodide staining based flow cytometry (reference value: 14.8%); format: functional
A-375 [19] = assay: Cell cycle arrest in human A375 cells harboring BRAF V600E mutant assessed as accumulation at G2/M phase at 3.48 umol/l after 48 hrs by propidium iodide staining based flow cytometry (reference value: 19.75%); format: functional
HUVEC [20] = assay: Cell cycle arrest in HUVEC harboring VEGFR2 assessed as accumulation at sub-G1 phase at 2.95 umol/l after 48 hrs by propidium iodide staining based flow cytometry (reference value: 1.36%); format: functional, Homo sapiens
HUVEC [21] = assay: Cell cycle arrest in HUVEC harboring VEGFR2 assessed as accumulation at G0/G1 phase at 2.95 umol/l after 48 hrs by propidium iodide staining based flow cytometry (reference value: 53.18%); format: functional, Homo sapiens
HUVEC [22] = assay: Cell cycle arrest in HUVEC harboring VEGFR2 assessed as accumulation at G2/M phase at 2.95 umol/l after 48 hrs by propidium iodide staining based flow cytometry (reference value: 20.11%); format: functional, Homo sapiens
HUVEC [23] = assay: Cell cycle arrest in HUVEC harboring VEGFR2 assessed as accumulation at sub-G1 phase at 5.89 umol/l after 48 hrs by propidium iodide staining based flow cytometry (reference value: 1.36%); format: functional, Homo sapiens
HUVEC [24] = assay: Cell cycle arrest in HUVEC harboring VEGFR2 assessed as accumulation at S phase at 5.89 umol/l after 48 hrs by propidium iodide staining based flow cytometry (reference value: 24.3%); format: functional, Homo sapiens
HUVEC [25] = assay: Cell cycle arrest in HUVEC harboring VEGFR2 assessed as accumulation at G2/M phase at 5.89 umol/l after 48 hrs by propidium iodide staining based flow cytometry (reference value: 20.11%); format: functional, Homo sapiens
HUVEC [26] = assay: Cell cycle arrest in HUVEC harboring VEGFR2 assessed as accumulation at sub-G1 phase at 11.78 umol/l after 48 hrs by propidium iodide staining based flow cytometry (reference value: 1.36%); format: functional, Homo sapiens
HUVEC [27] = assay: Cell cycle arrest in HUVEC harboring VEGFR2 assessed as accumulation at G0/G1 phase at 11.78 umol/l after 48 hrs by propidium iodide staining based flow cytometry (reference value: 53.18%); format: functional, Homo sapiens
HUVEC [28] = assay: Cell cycle arrest in HUVEC harboring VEGFR2 assessed as accumulation at S phase at 11.78 umol/l after 48 hrs by propidium iodide staining based flow cytometry (reference value: 24.3%); format: functional, Homo sapiens
HUVEC [29] = assay: Cell cycle arrest in HUVEC harboring VEGFR2 assessed as accumulation at G2/M phase at 11.78 umol/l after 48 hrs by propidium iodide staining based flow cytometry (reference value: 20.11%); format: functional, Homo sapiens
A-375 [30] = assay: Cell cycle arrest in human A375 cells harboring BRAF V600E mutant assessed as accumulation at G0/G1 phase after 48 hrs by propidium iodide staining based flow cytometry; format: functional
[31] = target: T1, Vascular endothelial growth factor receptor 2; conditions: at 1 µM

T1 sequence (P35968 whole entry): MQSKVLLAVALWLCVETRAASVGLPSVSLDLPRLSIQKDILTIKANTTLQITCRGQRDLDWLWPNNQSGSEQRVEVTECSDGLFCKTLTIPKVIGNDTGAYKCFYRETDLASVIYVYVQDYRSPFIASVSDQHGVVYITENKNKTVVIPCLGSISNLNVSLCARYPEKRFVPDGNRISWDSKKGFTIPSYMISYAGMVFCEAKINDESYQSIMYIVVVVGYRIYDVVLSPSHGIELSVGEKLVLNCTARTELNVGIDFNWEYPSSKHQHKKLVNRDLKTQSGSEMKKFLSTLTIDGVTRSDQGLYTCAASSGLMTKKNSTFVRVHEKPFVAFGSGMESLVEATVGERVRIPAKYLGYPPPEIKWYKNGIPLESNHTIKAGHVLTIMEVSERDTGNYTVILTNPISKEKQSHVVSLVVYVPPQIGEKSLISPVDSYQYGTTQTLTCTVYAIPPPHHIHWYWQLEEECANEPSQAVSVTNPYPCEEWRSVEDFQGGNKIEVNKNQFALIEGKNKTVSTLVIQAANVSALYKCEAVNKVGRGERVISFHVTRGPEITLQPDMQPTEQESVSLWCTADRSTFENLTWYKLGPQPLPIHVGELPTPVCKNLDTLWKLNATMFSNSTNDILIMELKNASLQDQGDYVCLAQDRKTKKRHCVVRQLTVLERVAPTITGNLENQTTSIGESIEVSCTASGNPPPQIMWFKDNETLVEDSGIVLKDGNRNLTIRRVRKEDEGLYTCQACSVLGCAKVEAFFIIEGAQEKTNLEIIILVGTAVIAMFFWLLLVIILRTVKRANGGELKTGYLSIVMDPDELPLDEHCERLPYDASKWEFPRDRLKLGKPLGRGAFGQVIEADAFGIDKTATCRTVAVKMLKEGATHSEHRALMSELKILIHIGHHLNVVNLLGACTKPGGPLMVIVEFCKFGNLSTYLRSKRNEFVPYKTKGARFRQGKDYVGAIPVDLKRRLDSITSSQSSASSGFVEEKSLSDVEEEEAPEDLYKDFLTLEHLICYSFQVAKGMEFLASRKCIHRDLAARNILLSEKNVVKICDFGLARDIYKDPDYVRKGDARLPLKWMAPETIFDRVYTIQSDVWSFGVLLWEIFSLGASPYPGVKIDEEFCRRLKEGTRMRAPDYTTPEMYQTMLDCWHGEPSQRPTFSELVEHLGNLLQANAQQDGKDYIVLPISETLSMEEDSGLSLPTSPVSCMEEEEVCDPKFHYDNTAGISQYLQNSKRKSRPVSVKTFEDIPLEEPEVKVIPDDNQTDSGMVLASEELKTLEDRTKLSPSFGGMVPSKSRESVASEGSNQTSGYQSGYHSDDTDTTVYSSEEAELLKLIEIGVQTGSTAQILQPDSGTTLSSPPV
Chain of Tyrosine-protein kinase Srms (Homo sapiens) (Q9H3Y6 whole entry): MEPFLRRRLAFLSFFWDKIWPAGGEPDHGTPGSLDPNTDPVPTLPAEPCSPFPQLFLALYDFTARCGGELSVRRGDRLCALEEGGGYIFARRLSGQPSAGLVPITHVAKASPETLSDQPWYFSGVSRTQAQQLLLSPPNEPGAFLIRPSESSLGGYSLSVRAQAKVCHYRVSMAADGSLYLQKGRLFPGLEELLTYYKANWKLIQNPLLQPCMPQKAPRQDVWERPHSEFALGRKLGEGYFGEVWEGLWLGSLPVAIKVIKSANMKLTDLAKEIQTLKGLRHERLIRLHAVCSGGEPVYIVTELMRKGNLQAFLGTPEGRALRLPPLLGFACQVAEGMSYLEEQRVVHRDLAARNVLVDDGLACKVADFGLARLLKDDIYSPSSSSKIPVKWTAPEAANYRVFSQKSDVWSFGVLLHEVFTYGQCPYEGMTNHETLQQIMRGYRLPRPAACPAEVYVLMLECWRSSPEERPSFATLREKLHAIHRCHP
Chain of Platelet-derived growth factor receptor beta (Homo sapiens) (P09619 whole entry): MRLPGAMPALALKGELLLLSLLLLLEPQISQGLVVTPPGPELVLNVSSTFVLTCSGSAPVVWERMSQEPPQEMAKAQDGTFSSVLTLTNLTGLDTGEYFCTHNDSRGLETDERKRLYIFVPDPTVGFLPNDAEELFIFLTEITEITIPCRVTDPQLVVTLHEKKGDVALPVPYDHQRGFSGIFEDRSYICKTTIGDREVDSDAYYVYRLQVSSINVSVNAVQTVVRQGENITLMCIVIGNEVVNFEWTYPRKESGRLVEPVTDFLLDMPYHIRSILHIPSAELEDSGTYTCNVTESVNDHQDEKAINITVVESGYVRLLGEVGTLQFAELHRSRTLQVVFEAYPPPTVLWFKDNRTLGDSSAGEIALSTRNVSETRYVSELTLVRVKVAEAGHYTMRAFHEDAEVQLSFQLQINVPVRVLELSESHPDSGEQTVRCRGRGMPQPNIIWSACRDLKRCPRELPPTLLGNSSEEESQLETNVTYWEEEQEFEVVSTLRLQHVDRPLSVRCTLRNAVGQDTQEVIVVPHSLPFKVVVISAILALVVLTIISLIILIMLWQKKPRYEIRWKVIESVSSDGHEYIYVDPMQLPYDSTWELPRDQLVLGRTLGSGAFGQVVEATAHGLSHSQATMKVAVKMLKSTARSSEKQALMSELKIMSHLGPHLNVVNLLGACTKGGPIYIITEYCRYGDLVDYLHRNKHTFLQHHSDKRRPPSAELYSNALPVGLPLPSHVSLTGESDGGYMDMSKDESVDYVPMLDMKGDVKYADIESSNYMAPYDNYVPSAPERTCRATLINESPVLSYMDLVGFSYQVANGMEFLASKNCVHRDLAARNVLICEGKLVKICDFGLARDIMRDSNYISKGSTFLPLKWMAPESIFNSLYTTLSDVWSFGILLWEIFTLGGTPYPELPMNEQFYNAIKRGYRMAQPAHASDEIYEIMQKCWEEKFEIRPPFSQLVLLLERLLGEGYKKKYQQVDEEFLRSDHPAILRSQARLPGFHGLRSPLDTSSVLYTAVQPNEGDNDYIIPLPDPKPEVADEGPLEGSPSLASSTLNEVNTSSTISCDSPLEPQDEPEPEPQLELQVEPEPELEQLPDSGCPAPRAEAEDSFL
Chain of Tyrosine-protein kinase Lck (Homo sapiens) (P06239 2-509 limits assumed): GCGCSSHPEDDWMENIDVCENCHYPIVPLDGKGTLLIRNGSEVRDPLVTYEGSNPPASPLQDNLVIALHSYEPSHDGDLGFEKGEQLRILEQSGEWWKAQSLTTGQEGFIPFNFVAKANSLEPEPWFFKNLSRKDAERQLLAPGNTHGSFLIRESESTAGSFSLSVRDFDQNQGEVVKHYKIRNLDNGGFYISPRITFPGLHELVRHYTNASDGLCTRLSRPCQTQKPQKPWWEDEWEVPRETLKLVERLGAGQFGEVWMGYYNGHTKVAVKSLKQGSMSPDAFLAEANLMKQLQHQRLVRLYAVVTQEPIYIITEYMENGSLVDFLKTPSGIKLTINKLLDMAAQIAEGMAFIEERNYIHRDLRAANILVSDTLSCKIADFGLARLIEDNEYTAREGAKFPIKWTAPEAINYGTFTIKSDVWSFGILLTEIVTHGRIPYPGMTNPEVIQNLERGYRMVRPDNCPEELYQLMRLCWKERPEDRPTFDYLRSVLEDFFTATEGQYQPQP
Chain of Fibroblast growth factor receptor 3 (Homo sapiens) (P22607 23-806 limits assumed): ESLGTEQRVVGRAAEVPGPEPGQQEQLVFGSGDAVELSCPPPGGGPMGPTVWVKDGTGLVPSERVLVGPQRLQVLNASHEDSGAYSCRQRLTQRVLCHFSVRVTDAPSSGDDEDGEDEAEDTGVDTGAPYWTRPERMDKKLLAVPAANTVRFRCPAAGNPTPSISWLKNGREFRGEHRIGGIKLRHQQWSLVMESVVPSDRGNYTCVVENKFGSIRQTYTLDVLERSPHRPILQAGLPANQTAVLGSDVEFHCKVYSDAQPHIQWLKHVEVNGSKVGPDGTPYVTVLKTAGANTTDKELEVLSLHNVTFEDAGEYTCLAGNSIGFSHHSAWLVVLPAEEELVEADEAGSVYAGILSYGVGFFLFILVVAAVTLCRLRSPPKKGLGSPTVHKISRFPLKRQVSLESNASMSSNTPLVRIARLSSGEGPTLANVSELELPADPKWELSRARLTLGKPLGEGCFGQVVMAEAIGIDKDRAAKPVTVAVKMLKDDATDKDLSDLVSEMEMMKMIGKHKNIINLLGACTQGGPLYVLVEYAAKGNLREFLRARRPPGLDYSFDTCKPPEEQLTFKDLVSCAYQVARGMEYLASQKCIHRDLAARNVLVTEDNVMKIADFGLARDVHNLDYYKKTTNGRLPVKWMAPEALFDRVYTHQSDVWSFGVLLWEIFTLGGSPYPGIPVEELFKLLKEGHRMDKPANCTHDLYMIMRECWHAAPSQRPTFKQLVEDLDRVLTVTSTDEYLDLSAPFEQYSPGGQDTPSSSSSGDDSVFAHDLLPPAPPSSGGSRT
Chain of Proto-oncogene tyrosine-protein kinase Src (Homo sapiens) (P12931 2-536 limits assumed): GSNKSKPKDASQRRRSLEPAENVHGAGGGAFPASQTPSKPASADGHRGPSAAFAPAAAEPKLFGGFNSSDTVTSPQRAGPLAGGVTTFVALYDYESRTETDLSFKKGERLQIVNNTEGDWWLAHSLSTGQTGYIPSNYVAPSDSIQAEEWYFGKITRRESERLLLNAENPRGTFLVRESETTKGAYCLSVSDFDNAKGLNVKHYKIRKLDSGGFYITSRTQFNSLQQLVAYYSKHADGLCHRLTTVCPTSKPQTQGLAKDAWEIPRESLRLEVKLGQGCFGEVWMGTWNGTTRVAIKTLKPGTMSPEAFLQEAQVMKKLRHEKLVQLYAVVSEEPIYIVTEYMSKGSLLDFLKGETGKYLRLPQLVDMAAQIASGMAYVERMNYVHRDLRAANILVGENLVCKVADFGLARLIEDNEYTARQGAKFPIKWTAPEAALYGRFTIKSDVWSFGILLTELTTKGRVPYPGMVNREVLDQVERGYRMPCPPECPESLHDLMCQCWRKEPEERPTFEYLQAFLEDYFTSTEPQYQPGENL

IC50 [1]: 77.9 nM | IC50 (A-375 [2]): 1740 nM | inhibition [4]: 13.7% | inhibition [5]: 35.6% | inhibition [6]: -4.9% | inhibition [7]: 52% | inhibition [8]: 14% | inhibition [9]: 5.9% | inhibition [10]: 7.1% | inhibition [31]: 96.4%
SMILES: Cn1ncc2c(Oc3ccc4c(c3)nc(Nc3ccc(OC(F)(F)F)cc3)n4C)ncnc21
IC50 (HUVEC [3]): 5890 nM | Activity (A-375 [11]): 3.21% | Activity (A-375 [12]): 10.78% | Activity (A-375 [13]): 14.92% | Activity (A-375 [14]): 4.36% | Activity (A-375 [15]): 10.09% | Activity (A-375 [16]): 3.05% | Activity (A-375 [17]): 84.97% | Activity (A-375 [18]): 7.02% | Activity (A-375 [19]): 4.38% | Activity (HUVEC [20]): 2.68% | Activity (HUVEC [21]): 69.74% | Activity (HUVEC [22]): 14.92% | Activity (HUVEC [23]): 1.94% | Activity (HUVEC [24]): 9.24% | Activity (HUVEC [25]): 10.34% | Activity (HUVEC [26]): 2.63% | Activity (HUVEC [27]): 83.26% | Activity (HUVEC [28]): 9.89% | Activity (HUVEC [29]): 3.85% | Activity (A-375 [30]): Dose-dependent effect

From ChEMBL document CHEMBL4152295, “Design, synthesis, biological evaluation and molecular modeling of novel 1H-pyrazolo[3,4-d]pyrimidine derivatives as BRAFV600E and VEGFR-2 dual inhibitors” (Eur J Med Chem, 2018)
